Test results published in ChEMBL document CHEMBL5512642, “Novel triterpenoid pyrones, phthalimides and phthalates are selectively cytotoxic in CCRF-CEM cancer cells - Synthesis, potency, and mitochondrial mechanism of action” (Eur J Med Chem, 2024).
Activity calls are given as the source filed them. The calls are words filed in the database; no cut-off is given here.

Assays:
[1] = system: CCRF-CEM; test: Cytotoxicity against human CCRF-CEM cells assessed as reduction in cell viability incubated for 72 hrs by MTS assay; type: functional, cell-based
[2] = system: CEM-DNR; test: Cytotoxicity against human CEM-DNR cells assessed as reduction in cell viability incubated for 72 hrs by MTS assay; type: functional, cell-based
[3] = system: K562; test: Cytotoxicity against human K562 cells assessed as reduction in cell viability incubated for 72 hrs by MTS assay; type: functional, cell-based; conditions: K562, 72 h
[4] = Cytotoxicity against human K562-Tax cells assessed as reduction in cell viability incubated for 72 hrs by MTS assay; type: functional, cell-based
[5] = system: A549; test: Cytotoxicity against human A549 cells assessed as reduction in cell viability incubated for 72 hrs by MTS assay; type: functional, cell-based; conditions: A549, 72 h
[6] = system: HCT-116; test: Cytotoxicity against human HCT-116 cells assessed as reduction in cell viability incubated for 72 hrs by MTS assay; type: functional, cell-based; conditions: HCT-116, 72 h
[7] = system: HCT 116 TP53(-/-); test: Cytotoxicity against human HCT116-p53-null cells assessed as reduction in cell viability incubated for 72 hrs by MTS assay; type: functional, cell-based
[8] = system: U2OS; test: Cytotoxicity against human U2OS cells assessed as reduction in cell viability incubated for 72 hrs by MTS assay; type: functional, cell-based
[9] = Cytotoxicity against human BJ cells assessed as reduction in cell viability incubated for 72 hrs by MTS assay; type: toxicity, cell-based
[10] = Cytotoxicity against human MRC5 cells assessed as reduction in cell viability incubated for 72 hrs by MTS assay; type: toxicity, cell-based
[11] = Stability in human plasma assessed as compound remaining measured 15 mins by RF-MS analysis; type: ADME, cell-free; conditions: read-out: Stability
Summary of the method: (§1)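 Compounds incubated in human plasma in vitro for up to 2 h. Percent remaining sampled at 15, 30, 60 and 120 min. Run in triplicate.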

[12] = Stability in human plasma assessed as compound remaining measured 30 mins by RF-MS analysis; type: ADME, cell-free; conditions: read-out: Stability; summary of the method: as §1
[13] = Stability in human plasma assessed as compound remaining measured 60 mins by RF-MS analysis; type: ADME, cell-free; conditions: read-out: Stability; summary of the method: as §1
[14] = Stability in human plasma assessed as compound remaining measured 120 mins by RF-MS analysis; type: ADME, cell-free; conditions: read-out: Stability; summary of the method: as §1
[15] = Plasma protein binding in human assessed as fraction bound at 10 uM by rapid equilibrium dialysis based RF-MS analysis; type: ADME, cell-free; conditions: read-out: PPB (converted)
Summary of the method: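 Human plasma protein binding measured by equilibrium dialysis and reported as percent fraction bound. Run in triplicate.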

[16] = Apparent permeability of the compound in MDCK-MDR1 cells at 10 uM incubated for 1 hr by RF-MS analysis; type: ADME, cell-based, Canis lupus familiaris; conditions: dog
Summary of the method: (§2)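 Caco-2 and MDCK-MDR1 monolayers; transport measured in both directions, apical→basolateral and basolateral→apical. Efflux ratio taken from the two directions; ER > 2 counted as active efflux. Compound recovery reported. Cell-based permeability runs done in duplicate.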

[17] = Efflux ratio of apparent permeability across basolateral to apical side over apical to basolateral side in MDCK-MDR1 cells; type: ADME, cell-based, Canis lupus familiaris; conditions: dog; summary of the method: as §2
[18] = Apparent permeability of the compound across apical to basolateral side in MDCK-MDR1 cells assessed as compound recovery at 10 uM incubated for 1 hr by RF-MS analysis; type: ADME, cell-based, Canis lupus familiaris; conditions: dog, read-out: Activity; summary of the method: as §2
[19] = Metabolic stability in human liver microsomes assessed as compound remaining at measured at 15 mins in presence of NADPH by RF-MS analysis; type: ADME, Microsome; conditions: read-out: Stability
Summary of the method: (§3)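 Human liver microsomes with NADPH cofactor to assess phase I oxidation. Compound remaining sampled at 15, 30 and 60 min; intrinsic clearance derived and categorized. Run in triplicate.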

[20] = Metabolic stability in human liver microsomes assessed as compound remaining at measured at 30 mins in presence of NADPH by RF-MS analysis; type: ADME, Microsome; conditions: read-out: Stability; summary of the method: as §3
[21] = Metabolic stability in human liver microsomes assessed as compound remaining at measured at 60 mins in presence of NADPH by RF-MS analysis; type: ADME, Microsome; conditions: read-out: Stability; summary of the method: as §3
[22] = Apparent permeability of the compound in human Caco-2 cells; type: ADME, cell-based; summary of the method: as §2
[23] = Efflux ratio of apparent permeability across basolateral to apical side over apical to basolateral side in human Caco-2 cells; type: ADME, cell-based; summary of the method: as §2
[24] = Apparent permeability of the compound across apical to basolateral side in human Caco-2 cells assessed as compound recovery; type: ADME, cell-based; conditions: read-out: Activity; summary of the method: as §2
[25] = system: CCRF-CEM; test: Induction of apoptosis in human CCRF-CEM cells assessed as viable cells at 1 time IC50 incubated for 24 hrs by Annexin V and propidium iodide staining based flow cytometry analysis (reference value: 98%); type: functional
[26] = system: CCRF-CEM; test: Induction of apoptosis in human CCRF-CEM cells assessed as early apoptotic cells at 1 time IC50 incubated for 24 hrs by Annexin V and propidium iodide staining based flow cytometry analysis (reference value: 1.4%); type: functional
[27] = system: CCRF-CEM; test: Induction of apoptosis in human CCRF-CEM cells assessed as late apoptotic cells at 1 time IC50 incubated for 24 hrs by Annexin V and propidium iodide staining based flow cytometry analysis (reference value: 0.5%); type: functional
[28] = system: CCRF-CEM; test: Induction of apoptosis in human CCRF-CEM cells assessed as necrotic cells at 1 time IC50 incubated for 24 hrs by Annexin V and propidium iodide staining based flow cytometry analysis (reference value: 0.1%); type: functional
[29] = system: CCRF-CEM; test: Induction of apoptosis in human CCRF-CEM cells assessed as viable cells at 5 time IC50 incubated for 24 hrs by Annexin V and propidium iodide staining based flow cytometry analysis (reference value: 98%); type: functional
[30] = system: CCRF-CEM; test: Induction of apoptosis in human CCRF-CEM cells assessed as early apoptotic cells at 5 time IC50 incubated for 24 hrs by Annexin V and propidium iodide staining based flow cytometry analysis (reference value: 1.4%); type: functional
[31] = system: CCRF-CEM; test: Induction of apoptosis in human CCRF-CEM cells assessed as late apoptotic cells at 5 time IC50 incubated for 24 hrs by Annexin V and propidium iodide staining based flow cytometry analysis (reference value: 0.5%); type: functional
[32] = system: CCRF-CEM; test: Induction of apoptosis in human CCRF-CEM cells assessed as necrotic cells at 5 time IC50 incubated for 24 hrs by Annexin V and propidium iodide staining based flow cytometry analysis (reference value: 0.; type: functional
[33] = system: CCRF-CEM; test: Antimitotic activity against human CCRF-CEM cells assessed as decrease in cell division at 5 times of IC50; type: functional, cell-based
Summary of the method: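 Mitotic fraction scored with the pH3 Ser10 marker and DNA synthesis with BrdU incorporation. For transcription, cells received a short BrU pulse after the 24 h pre-incubation. Read by flow cytometry against untreated cells.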

[34] = system: CCRF-CEM; test: Induction of apoptosis in human CCRF-CEM cells assessed as reduction in Bcl-2 expression at 5 time of IC50 incubated for 24 hrs by Western blot analysis; type: functional, cell-based
Summary of the method: (§4)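 Lysate 20 µg protein per lane on SDS-PAGE, transferred to nitrocellulose, blocked in 5% BSA/TBS-Tween. Probed overnight at 4 °C with anti-caspase-3, Bcl-2, Bcl-XL, β-actin, then HRP secondary 1 h. ECL chemiluminescence detection.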

[35] = system: CCRF-CEM; test: Induction of apoptosis in human CCRF-CEM cells assessed as reduction in Bcl-XL expression at 5 time of IC50 incubated for 24 hrs by Western blot analysis; type: functional, cell-based; summary of the method: as §4
[36] = system: CCRF-CEM; test: Induction of mitochondrial membrane potential loss in human CCRF-CEM cells assessed as cells with depolarized mitochondria (P2 gate) by measuring green fluorescence intensity at 1 time IC50 incubated for 24 hrs by JC-1 staining based flow cytometry (reference value: 2.1%)
[37] = system: CCRF-CEM; test: Induction of mitochondrial membrane potential loss in human CCRF-CEM cells assessed as cells with depolarized mitochondria (P2 gate) by measuring green fluorescence intensity at 5 time IC50 incubated for 24 hrs by JC-1 staining based flow cytometry (reference value: 2.1%)
[38] = system: CCRF-CEM; test: Induction of apoptosis in human CCRF-CEM cells assessed as reduction in caspase-3 expression at 5 time of IC50 incubated for 24 hrs by Western blot analysis; type: functional, cell-based; summary of the method: as §4

| Compound | IC50 [1] | IC50 [2] | IC50 [3] | IC50 [4] | IC50 [5] | IC50 [6] | IC50 [7] | IC50 [8] | IC50 at 72 h [9] | IC50 at 72 h [10] | remaining at 0.25 h [11] | remaining at 0.5 h [12] | remaining at 1 h [13] | remaining at 2 h [14] | fraction unbound at 10 µM [15] | Papp at 1 h, 10 µM [16] | recovery at 1 h, 10 µM [18] | remaining at 0.25 h [19] | remaining at 1 h [21] | Papp [22] | further results |
| --- | --- | --- | --- | --- | --- | --- | --- | --- | --- | --- | --- | --- | --- | --- | --- | --- | --- | --- | --- | --- | --- |
| C=C(C)[C@@H]1CC[C@]2(C(=O)O)CC[C@]3(C)[C@H](CC[C@@H]4[C@@]5(C)Cc6c(C(F)(F)F)cc(C(=O)OC)c(C(=O)OC)c6C(C)(C)[C@@H]5CC[C@]43C)[C@@H]12 | 3.8 µM | > 50 µM | 18 µM | > 50 µM | 18 µM | 23 µM | 13 µM | 17 µM | > 50 µM | > 50 µM | 103% | 96.7% | 96.2% | 93.8% | 0.184 | 4.46 ×10⁻⁶ cm/s | 71.2% | 91% | 76% | 1.73 ×10⁻⁶ cm/s | efflux ratio [17]: 6.95; remaining at 0.5 h [20]: 102%; efflux ratio [23]: 5.62; recovery [24]: 75.8%; Activity [25]: 92.9%; Activity [26]: 4.3%; Activity [27]: 2.8%; Activity [28]: 0%; Activity [29]: 87.3%; Activity [30]: 8.5%; Activity [31]: 4.2%; Activity [32]: 0%; Activity [33]: Active; Activity [34]: Active; Activity [35]: Active; Activity [36]: 2.4%; Activity [37]: 38.1% |
| C[C@H]1[C@H](C)CC[C@]2(C(=O)O)CC[C@]3(C)C(=CC[C@@H]4[C@@]5(C)CC6=C(C7C(=O)N(c8ccccc8)C(=O)C7C=C6C(F)(F)F)C(C)(C)[C@@H]5CC[C@]43C)[C@H]12 (stereo partly drawn) | 4.3 µM | > 50 µM | 21 µM | 23 µM | 18 µM | 13 µM | 12 µM | 19 µM | 10 µM | > 50 µM | 102% | 99.6% | 102% | 94.2% | 0.292 | 0.33 ×10⁻⁶ cm/s | 60.5% | 82% | 45% | 0.12 ×10⁻⁶ cm/s | efflux ratio [17]: 8.17; remaining at 0.5 h [20]: 64%; efflux ratio [23]: 41.8; recovery [24]: 69.2%; Activity [25]: 93.6%; Activity [26]: 3.6%; Activity [27]: 2.8%; Activity [28]: 0%; Activity [29]: 82.2%; Activity [30]: 10.9%; Activity [31]: 6.9%; Activity [32]: 0%; Activity [38]: Active; Activity [34]: Active; Activity [35]: Active; Activity [36]: 0.6%; Activity [37]: 11.8% |
| C=C(C)[C@@H]1CC[C@]2(C(=O)O)CC[C@]3(C)[C@H](CC[C@@H]4[C@@]5(C)CC6=C(C7C(=O)N(c8ccccc8)C(=O)C7C=C6C(F)(F)F)C(C)(C)[C@@H]5CC[C@]43C)[C@@H]12 (stereo partly drawn) | 4.2 µM | 20 µM | 25 µM | 9.7 µM | 9.7 µM | 7.8 µM | 12 µM | 7.6 µM | > 50 µM | 28 µM | 100% | 92.7% | 95.8% | 101% | 0.273 | 0.1 ×10⁻⁶ cm/s | 94.1% | 99% | 79% | 0.04 ×10⁻⁶ cm/s | recovery [24]: 86%; Activity [25]: 92.5%; Activity [26]: 4.3%; Activity [27]: 3.2%; Activity [28]: 0%; Activity [29]: 91.8%; Activity [30]: 5.2%; Activity [31]: 2.9%; Activity [32]: 0.1%; Activity [38]: Active; Activity [34]: Active; Activity [35]: Active; Activity [36]: 2%; Activity [37]: 2.6% |
